In the library only some 2.5% were active in any assay of this set; here they are far more common.
HTRA1 inh: HTRA1 serine protease inhibitors, primary screen, biochemical, fluorescence polarization, HTS; Q92743; AID 504803, 2011; inhibition, % at 5.96 µM; recombinant HTRA1, FP-rhodamine activity-based probe; 340,000 compounds, 0.5% hits; in the data active = inhibition above about 36%;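 also: 0% = enzyme with DMSO and 100% = wells lacking enzyme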
SIAE inh: human SIAE inhibitors, primary screen, biochemical, fluorescence polarization, FP-Rh probe, 1536-well HTS | AID 1053197, 2014 | 370,000 compounds, 0.69% hits | SIAE FP-Rh probe binding | inhibition, % at 9.66 µM;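 active = inhibition above a cutoff: mean of compounds within the control limits plus 3 SD of those, cut at about 17% in these data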;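 also: 0% = plate median of compound wells and 100% = probe without SIAE protein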
PRMT1 inh: PRMT1 methyltransferase inhibitors, primary screen, biochemical, fluorescence polarization. Protein arginine N-methyltransferase 1 (Homo sapiens), Q99873. recombinant PRMT1, activity-based probe fluorescence polarization. inhibition, % at 2.79 µM. 370,000 compounds, 1.3% hits;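 active = inhibition above about 21% made by adding two undisclosed values, limit read from the data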
TCR-CD3 inh: inhibitors of human TCR-CD3 interaction, primary screen, biochemical, fluorescence, TAMRA-labeled TCR probe. inhibition, % at 9.4 µM. 360,000 compounds, 0.37% hits; in the data active = inhibition above about 19%;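 also: recombinant mutant TCR 2C K166C tagged with TAMRA read by polarization; 0% = receptor in buffer alone and 100% = receptor with positive control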
ABHD4 inh: ABHD4 inhibitors, primary screen, biochemical, fluorescence polarization, mouse; (Lyso)-N-acylphosphatidylethanolamine lipase (Mus musculus), Q8VD66; purified mABHD4, FP-Rh probe fluorescence polarization; inhibition, % at 8.92 µM; 370,000 compounds, 0.54% hits; AID 720543, 2013;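 active = inhibition exceeding the mean over every tested compound plus 3 SD, cut at about 30% in these data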;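 also: 0% = plate median of compound wells and 100% = S159A mutant with DMSO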
Target sequence (Q8VD66 whole entry, looked up): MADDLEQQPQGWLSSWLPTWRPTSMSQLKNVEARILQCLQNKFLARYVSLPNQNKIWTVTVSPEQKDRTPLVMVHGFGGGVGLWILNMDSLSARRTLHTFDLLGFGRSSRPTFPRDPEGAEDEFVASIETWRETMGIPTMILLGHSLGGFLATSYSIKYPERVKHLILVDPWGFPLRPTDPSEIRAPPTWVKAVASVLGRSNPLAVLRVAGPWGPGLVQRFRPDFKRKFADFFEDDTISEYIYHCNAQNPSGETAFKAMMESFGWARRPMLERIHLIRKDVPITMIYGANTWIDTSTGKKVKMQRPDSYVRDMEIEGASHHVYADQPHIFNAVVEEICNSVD
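Test system: mABHD4 protein; Read-out basis: % inhibition; Incubation: 45 min + 60 min at 25 °C; Repeats: single replicate; Technique: fluorescence polarization with parallel and perpendicular emission, 525/598 nm; Compound: 8.92 µM, single dose; Benchmarks: full inhibition S159A mutant plus DMSO, zero as sample-well median.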
HTRA1 conf: HTRA1 protease inhibitors, retest, confirmation, biochemical, fluorescence polarization; recombinant HTRA1, FP-rhodamine activity-based probe; shares compounds with HTRA1 inh; inhibition, % at 5.96 µM; AID 540248, 2011; 1,600 compounds, 66% hits;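 active = mean inhibition over three repeats above a set limit taken from the earlier primary screen, cut at about 37% in these data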;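 also: 0% = HTRA1 with DMSO and 100% = wells lacking HTRA1; inhibitors block probe binding so polarization drops and inhibition rises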
Active calls of the source: *; / = no result given.

SMILES	HTRA1 inh	SIAE inh	PRMT1 inh	TCR-CD3 inh	ABHD4 inh	HTRA1 conf
Oc1ccc(CN2CCCc3ccccc32)c2cccnc12	39.4*	/	/	/	/	35.1
COC(=O)C1=C(C)N(Cc2ccccc2C(F)(F)F)C(=NCc2ccc3c(c2)OCO3)NC1c1cccc(C(F)(F)F)c1 (stereo not given)	/	0.1	-1.7	-2.4	11.5	/
N/C(=N/OC(=O)c1ccccc1Cl)c1ncc([N+](=O)[O-])s1	56.6*	2.5	-0.5	2.6	2.0	34.4
COc1cccc(CNCc2ccc(SC)cc2)c1OC	-6.2	8.7	0.0	-4.4	8.2	/
Cc1cc(C)c2nc(NNC(=O)c3ccc(S(=O)(=O)N4CCCCC4)cc3)sc2c1	48.7*	9.9	0.7	-3.3	15.1	24.0
O=C(O)c1ccc(CSc2nnc(-c3ccco3)o2)cc1	0.7	9.3	-1.3	2.7	-6.3	/
CC(=O)NC(c1ccccc1)c1cc([N+](=O)[O-])c2cccnc2c1O (stereo not given)	52.9*	4.6	13.2	-4.5	21.6	68.8*
O=C(COC(=O)c1ccc(Br)cc1)NC(=O)NCc1ccccc1	9.5	-4.3	-1.6	1.7	0.4	/
CNC(=O)COC(=O)C1CCN(S(=O)(=O)c2ccc3c(c2)OCCO3)CC1	-4.5	0.3	0.5	-9.5	0.7	/
O=C(CN1CCN(S(=O)(=O)c2ccc(Cl)cc2)CC1)c1ccc(O)c(O)c1	42.9*	/	/	/	/	44.4*
O=C(/C=C/c1ccc(O)c(O)c1)OCCc1ccccc1	64.2*	-6.7	-1.6	2.7	16.4	70.8*
CC1CN(C(=O)c2ccc(NS(=O)(=O)c3ccc(F)cc3)cc2)CC(C)O1 (stereo not given)	4.5	1.6	6.9	-7.8	3.9	/
CC(C)c1c(C(=O)N/N=C/c2ccc3c(c2)OCO3)nnn1-c1nonc1N	4.9	3.5	0.2	5.0	2.0	/
O=C(O)c1cccc(Cn2c(Cl)c(/C=N/NC(=O)c3cc4ccccc4cc3O)sc2=O)c1	49.7*	-32.2	8.2	11.8	-36.3	55.2*
CCOC(=O)[C@]12CCC=C1N(Cc1ccc(Cl)cc1Cl)C(=O)[C@H](CC(=O)NCC1CCCCC1)C2	/	-4.4	1.7	1.0	3.1	/
CCc1ccc2[nH]c(=O)c(C3C(C#N)=C(N)Oc4c3ccc3cccnc43)cc2c1 (stereo not given)	81.8*	8.6	2.5	14.1	17.4	14.4
O=S(=O)(c1ccc(NC(=S)NCc2ccncc2)cc1)N1CCCCC1	-9.8	-1.6	8.3	-2.3	-7.3	/
COc1cc(S(=O)(=O)n2ccc(C)n2)c(C)cc1C	2.3	4.2	-3.3	4.6	2.9	/
CC(C)(C)NC(=S)Nc1ccc(Nc2ccccc2)cc1	45.7*	2.1	3.8	1.8	23.9	6.6
Cc1cc(C)c(O)c(CN(C)Cc2cc(Cl)cc(Cl)c2O)c1	62.5*	9.0	2.4	-9.9	5.4	55.1*
O=[N+]([O-])c1ccc(NC(c2ccccc2)c2ccc3cccnc3c2O)cc1 (stereo not given)	36.3*	6.3	3.1	-3.1	7.0	39.7*
O=C(CCC(=O)c1ccccc1)NC1CCCN(Cc2ccccc2F)C1 (stereo not given)	7.2	-3.9	-2.7	-6.2	-0.2	/
COc1ccc(Nc2ccccc2N)cc1	-5.9	-38.8	13.7	-6.0	17.2	/
COc1ccc2sc(-c3ccc(N(C)C)cc3)c(C#CC(C)(C)O)c2c1	0.4	-3.4	-0.5	2.8	6.0	/
C=CCCCCCCCCC(=O)NNC1CC(=O)N(c2ccccc2)C1=O (stereo not given)	-1.7	3.0	-5.3	-2.0	-9.1	/
SMILES	HTRA1 inh	SIAE inh	PRMT1 inh	TCR-CD3 inh	ABHD4 inh	HTRA1 conf
CN(CCc1ccccc1)C(=O)CC1C(=O)NCCN1Cc1ccccn1 (stereo not given)	-1.2	2.9	2.4	-5.1	-1.5	/
O=C(COC(=O)c1ccccn1)Nc1ncc(C(F)(F)F)cc1Cl	5.8	-5.2	2.2	-3.5	3.8	/
c1ccc(-c2nc3cc4ccccc4cc3[nH]2)nc1	55.1*	15.0	-2.5	-0.9	7.3	60.1*
CCCCn1nc(C(=O)Nc2ccc(-n3cnnn3)cc2)c2ccccc2c1=O	7.2	5.6	2.3	-6.7	-0.6	/
Cc1cc(C)cc(C(=O)Nc2ccc(N3CCCC3)cc2)c1	39.3*	0.6	4.2	1.6	11.5	10.9
CC1(C)CC2(CC(c3ccccc3F)c3ccc(O)c(O)c3O2)NC(=S)N1 (stereo not given)	60.9*	4.4	18.2	5.9	20.7	58.0*
Cc1ccc(C(=O)N2CCN(c3ccc(NC(=O)c4cc(C)cc(C)c4)cc3)CC2)cc1	-2.8	4.1	-4.9	4.1	0.9	/
N/C(Cc1cccc2ccccc12)=N\OC(=O)c1ccc2c(c1)OCO2	43.5*	3.5	8.6	-17.0	9.1	-8.6
O=S1(=O)N=C(Nc2ccc(N3CCOCC3)cc2)c2ccccc21	0.5	-3.1	-2.3	1.9	2.2	/
O=C(CN1CCN(S(=O)(=O)c2ccc(F)cc2)CC1)c1ccc(O)c(O)c1	13.0	7.9	6.7	-1.2	10.1	/
Nc1c(Cl)ncnc1N/N=C/c1ccnc2ccccc12	13.9	9.2	3.1	16.3	3.8	/
CCOc1c(OC(C)=O)ccc(/C=C/c2ccc3cccc(OC(C)=O)c3n2)c1[N+](=O)[O-]	36.7*	/	/	/	/	26.6
CC(=NNc1nc2ccccc2s1)c1ccncn1	48.1*	5.4	-0.5	7.3	16.6	34.2
O=C(CCc1ccccc1)NC(c1cccs1)c1cc(Cl)c2cccnc2c1O (stereo not given)	48.8*	-0.1	4.3	-5.2	-3.4	54.0*
COc1ccc2cc(CO)n(C)c2c1	41.8*	11.0	-0.4	6.5	1.8	22.6
C=CCN1[C@H](C#N)[C@@H](c2ccccc2)[C@H]1CO	/	-0.6	-3.8	/	1.6	/
COc1ccccc1C(=O)NNC(=S)NC(=O)c1cccs1	14.6	-0.7	3.8	8.3	-9.9	/
Cc1c(Cl)cccc1NS(=O)(=O)c1ccc2c(c1)C1C=CCC1C(c1ccc(C(=O)O)cc1)N2 (stereo not given)	38.2*	/	/	/	/	31.3
O=C(c1cnn2c(C(F)(F)F)cc(-c3cccs3)nc12)N1CCCC1	5.8	0.4	0.5	-1.4	-0.2	/
CN1C(=O)c2cccc3c(S(N)(=O)=O)ccc1c23	-1.0	-3.5	0.8	-3.2	-2.7	/
Nn1cnnc1N/N=C/c1cc(Br)cc(Br)c1O	52.8*	-1.0	3.1	5.2	12.5	51.1*
CCCc1ccc(O)c(N=Cc2cc(Br)cc(OCC)c2O)c1	41.2*	-2.1	4.7	-5.0	18.2	55.2*
Oc1ccccc1C=NNC(=S)Nc1ccc(F)cc1	44.6*	5.5	-6.1	11.5	9.4	46.3*
CCCCNC(=O)C1(C)CCN1C(=O)c1ccc(OC)c(C(F)(F)F)c1 (stereo not given)	/	-0.9	4.4	-7.9	-5.7	/
